Source: PubChem BioAssay
A selection: hits, their analogues and other compounds. The true share with any hit is near 1.7%.
core dimer inh – HCV core protein dimerization inhibition; inhibition, % at 5 µM; actives 0.33% (n = 300,000); TR-FRET GST/Flag-core106 dimerization, 1536-well;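 active = inhibition above the mean of all tested compounds plus 3 SD, set per screening campaign, cut at about 45% in these data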
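test system = GST/Flag-tagged HCV core106 proteins | probe or stimulus = Eu donor and XL665 acceptor anti-tag antibodies | times = compound-protein-antibody incubation 4 h at 22.5 °C | signal = TR-FRET, excitation 340 nm, emission 617 and 671 nm | measure = percent inhibition of core106 dimerization signal | controls = wells lacking GST-core106 and wells with excess unlabelled core106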
NS3 helicase inh – inhibitors of Hepatitis C virus NS3 helicase. NS3 helicase DNA unwinding, Cy5 molecular beacon fluorescence. inhibition, % at 10.9 µM. actives 0.56% (n = 290,000). AID 1800;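 active = inhibition above the mean of all tested compounds plus 3 SD, set per campaign, cut at about 35% in these data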;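 also: 0% = DMSO wells and 100% = thioflavine S control wells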
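Measured by: Cy5 fluorescence, 0 and 60 min reads / Assay system: NS3 helicase fragment of HCV / Control set: low DMSO, high thioflavine S at 110 µM / Times: 1 h reaction at 25 °C, ATP-initiated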
EBNA-1 inhibitor – blocks EBNA-1 binding to DNA; EBNA-1 DNA binding, fluorescence polarization; inhibition, % at 14.8 µM; actives 0.34% (n = 300,000); in the data active = inhibition above about 28%
EBV gp42 block – EBV gp42 inhibition. Q1HVG2. Fluorescence polarization binding assay, mP read-out. actives 0.42% (n = 220,000). inhibition, % (tested at 21.74 µM); in the data active = inhibition above about 50%
Target sequence (Q1HVG2 whole entry, looked up): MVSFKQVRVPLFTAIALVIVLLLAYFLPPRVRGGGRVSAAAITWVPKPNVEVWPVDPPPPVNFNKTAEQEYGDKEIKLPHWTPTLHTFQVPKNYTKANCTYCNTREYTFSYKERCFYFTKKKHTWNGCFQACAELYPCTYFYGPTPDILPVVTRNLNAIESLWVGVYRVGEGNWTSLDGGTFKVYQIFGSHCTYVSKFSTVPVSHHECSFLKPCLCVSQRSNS
ZTA counter – counter-screen for EBNA-1 inhibitors: inhibitors of Epstein-Barr virus ZTA; P03206; AID 2234; actives 0.15% (n = 320,000); ZTA-DNA binding, fluorescence polarization; inhibition, % at 11 µM; in the data active = inhibition above about 33%
Target sequence (P03206 whole entry, looked up): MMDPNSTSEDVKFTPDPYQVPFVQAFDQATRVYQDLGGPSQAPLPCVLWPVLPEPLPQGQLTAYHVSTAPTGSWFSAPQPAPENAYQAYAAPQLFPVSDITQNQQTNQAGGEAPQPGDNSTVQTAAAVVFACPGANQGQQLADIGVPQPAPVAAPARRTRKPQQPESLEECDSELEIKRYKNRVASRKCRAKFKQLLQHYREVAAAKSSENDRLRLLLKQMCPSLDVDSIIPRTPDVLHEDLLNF
MEX-5 binding – C. elegans MEX-5 TCR-2 RNA binding activity; activity score (negative = inhibition of binding), % at 10 µM; MEX-5/FITC-TCR2 RNA binding, fluorescence polarization; active compounds read low; AID 1832; actives 0.38% (n = 300,000);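 active = inhibition past about -25% in most replicates, and total fluorescence under double the plate's negative control median, limit read from the data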;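 also: 0% = DMSO and -100% = 5 µM competing unlabeled TCR2 RNA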
NS3 helicase cf – confirmation of Hepatitis C virus NS3 helicase inhibitors; actives 31% (n = 1,600); inhibition, % at 10.9 µM; shares compounds with NS3 helicase inh; NS3 helicase DNA unwinding, Cy5 molecular beacon fluorescence;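 active = inhibition above the mean of all tested compounds plus 3 SD, cutoff set per campaign, cut at about 36% in these data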
FID counter trip – displaces DNA intercalator in HCV helicase counter-screen. actives 4% (n = 1,600). shares compounds with NS3 helicase inh. inhibition, % at 7.9 µM. DNA fluorescent intercalator displacement, fluorescence; in the data active = inhibition above about 37%;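 also: 0% = vehicle and 100% = reference compound; higher means more displacement of ethidium bromide from the DNA hairpin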
FID counter DR – displaces fluorescent intercalator from DNA, HCV helicase counter-screen. shares compounds with NS3 helicase inh. fluorescent intercalator displacement from DNA, fluorescence. IC50, µM. 120 tested, under 10 active. AID 2172; call rule not given here
Starred values were filed as active, the others as inactive; . = no result shown.

SMILES	core dimer inh	NS3 helicase inh	EBNA-1 inhibitor	EBV gp42 block	ZTA counter	MEX-5 binding	NS3 helicase cf	FID counter trip	others
CC(=O)c1ccc(S(=O)(=O)NCC(=O)N2CCN(C/C=C/c3ccccc3)CC2)cc1	.	.	.	.	-4	.	.	.
O=c1cc(-c2ccco2)nc(SCc2cccc(Cl)c2)[nH]1	4	45*	-13	.	-3	2	9	-9
CS(=O)(=O)N1N=C(c2ccco2)CC1c1ccccc1Cl (stereo unspecified)	7	36*	8	-1	0	0	-19	-9
Nc1nonc1-n1nnc(C(=O)N/N=C/c2ccc(OCc3ccccc3)cc2)c1CNc1ccccc1	31	6	6	.	16	1	.	.
O=[N+]([O-])c1c(C(Cl)Cl)nn(-c2ccccc2)c1N1CCOCC1	2	58*	13	-18	8	-4	-13	-12
O=C(CN1CCN(Cc2ccc(F)cc2Cl)CC1)NCc1ccccc1	-19	5	-2	.	-6	0	.	.
CCc1cc(=O)oc2c3c(cc(OCC(=O)NC4CC4)c12)OC(C)(C)CC3	0	42*	-11	.	-1	0	-8	-37
Cc1cc(C)cc(NC(=O)C2CCN(S(=O)(=O)c3ccc4c(c3)NC(=O)C(C)S4)CC2)c1 (stereo unspecified)	17	43*	-10	.	2	5	4	-12
O=C1NC2=C(C(=O)CCC2)C(c2ccccc2Cl)N1 (stereo unspecified)	0	0	6	.	8	1	.	.
Cc1ccc2nc(N3C(=O)C(O)=C(C(=O)c4ccc(C)o4)C3c3cccc(O)c3)sc2c1 (stereo unspecified)	11	44*	10	-8	13	-6	106*	4
CC(C)NC[C@H](O)COc1ccc(CC(N)=O)cc1	-4	.	-7	.	-13	.	.	.
COc1ccc(CCNC(=O)/C=C/c2ccco2)cc1	7	41*	7	.	4	0	-22	6
CCOC(=O)c1cnc2c(C)c(Cl)ccc2c1NCCCN1CCOCC1	10	18	-4	.	-15	-2	.	.
Cc1nc([N+](=O)[O-])cn1CC(O)c1ccc(-c2ccccc2)cc1 (stereo unspecified)	3	45*	-3	-19	16	0	-6	0
CCc1ccc(Nc2c([N+](=O)[O-])c(=O)oc3ccccc23)cc1	5	-21	-1	0	2	-5	.	.
CC(C)(C)c1cc(NS(=O)(=O)c2ccc(Br)s2)no1	18	2	0	.	-5	1	.	.
COc1ccc(CCNC(=O)/C=C/c2ccco2)cc1OC	2	11	-6	.	-1	-1	.	.
COCCN(C(=O)CSc1nc2ccccc2o1)c1c(N)n(Cc2ccccc2)c(=O)[nH]c1=O	.	.	.	.	2	.	.	.
CCCCOc1ccc(CSc2n[nH]c(C)n2)cc1	-7	-4	2	-12	5	-3	.	.
O=C(NCc1ccc(F)cc1)Nc1cccc(Cl)c1	-6	3	-17	5	-2	0	.	.
COc1ccc(CN2CCN(c3nc4ccccc4s3)CC2)cc1	.	23	.	.	.	5	.	.
O=C(NCC(c1ccco1)N1CCCC1)c1ccc(Cl)c(S(=O)(=O)N2CCc3ccccc32)c1 (stereo unspecified)	.	.	.	.	-9	.	.	.
Cc1ccc(C(CC(=O)O)NC(=O)c2ccc(S(=O)(=O)N3CC(C)OC(C)C3)cc2)cc1 (stereo unspecified)	.	.	.	.	-16	.	.	.
CCOc1cc(/C=C2/C(=O)NN(c3cccc(Cl)c3)C2=O)ccc1O	13	37*	0	.	2	4	64*	-4
Cc1ccc(/C=C/C(=O)Nc2ncc(C)s2)o1	-4	50*	-6	-23	6	0	-9	8
SMILES	core dimer inh	NS3 helicase inh	EBNA-1 inhibitor	EBV gp42 block	ZTA counter	MEX-5 binding	NS3 helicase cf	FID counter trip	others
C=C(C)Cn1c(=O)c2c(nc3n2CCCN3CCc2ccccc2)n(C)c1=O	7	-10	-9	.	10	-1	.	.
N#Cc1ccc(S(=O)(=O)N2CCN(CC(=O)NCC3(N4CCOCC4)CCCCC3)CC2)cc1	.	.	.	.	-3	.	.	.
O=C(O)c1cc(-c2ccco2)nn1-c1ccc(Cl)cc1	.	44*	.	27	.	-1	83*	7
Cc1ccccc1OCCOC(=O)c1cc(S(=O)(=O)N2CCCCC2)ccc1N1CCOCC1	.	.	.	.	-3	.	.	.
CCOC(=O)/C=C/C(=O)OCc1csc(CC(=O)Nc2ccccc2C)n1	-13	38*	-8	.	-11	1	-19	-25
Cc1ccc(-n2nc(C)c3c2OC(N)=C(C#N)C3c2ccoc2)cc1 (stereo unspecified)	0	45*	9	-14	24	-2	-18	18
COC(=O)c1ccc(Nc2c([N+](=O)[O-])ccc3nonc23)cc1	3	9	3	.	3	-1	.	.
CCn1cc(C(=O)O)c(=O)c2cc(F)c(N3CCN(C(=S)NC(=O)c4ccccc4Br)CC3)cc21	7	50*	-18	.	10	4	12	1
Cn1c(N)c(C(=O)CSc2nnc(-c3c[nH]c4ccccc34)n2C2CC2)c(=O)[nH]c1=O	.	.	.	.	11	.	.	.
O=C(N/N=C\C=C\c1ccco1)C1COc2ccccc2O1 (stereo unspecified)	5	44*	6	-1	16	2	-2	-8
CCOC(=O)CC(=O)CSc1ccc2nnc(-c3ccc(F)cc3)n2n1	4	38*	-6	.	-9	0	-8	-2
COc1ccc(CN(CCC(c2ccccc2)c2ccco2)C(=O)c2ccco2)cc1 (stereo unspecified)	38	25	-3	-27	6	6	.	.
COc1cc(SC)ccc1C(=O)N1CCN(Cc2ccc3c(c2)OCO3)CC1	10	-7	7	.	4	2	.	.
COc1ccc(/C=c2\s/c(=C/C(=O)c3ccc(C)cc3)[nH]c2=O)cc1OC	-2	59*	-5	-81	4	-3	11	4
